{"source": "paper PMC2574552", "about": "(Molecular pharmacology, 2008)", "key": {"human mGluR4": {"target": "human mGluR4 (Homo sapiens, UniProt Q14833)", "sequence (Q14833 33-912)": "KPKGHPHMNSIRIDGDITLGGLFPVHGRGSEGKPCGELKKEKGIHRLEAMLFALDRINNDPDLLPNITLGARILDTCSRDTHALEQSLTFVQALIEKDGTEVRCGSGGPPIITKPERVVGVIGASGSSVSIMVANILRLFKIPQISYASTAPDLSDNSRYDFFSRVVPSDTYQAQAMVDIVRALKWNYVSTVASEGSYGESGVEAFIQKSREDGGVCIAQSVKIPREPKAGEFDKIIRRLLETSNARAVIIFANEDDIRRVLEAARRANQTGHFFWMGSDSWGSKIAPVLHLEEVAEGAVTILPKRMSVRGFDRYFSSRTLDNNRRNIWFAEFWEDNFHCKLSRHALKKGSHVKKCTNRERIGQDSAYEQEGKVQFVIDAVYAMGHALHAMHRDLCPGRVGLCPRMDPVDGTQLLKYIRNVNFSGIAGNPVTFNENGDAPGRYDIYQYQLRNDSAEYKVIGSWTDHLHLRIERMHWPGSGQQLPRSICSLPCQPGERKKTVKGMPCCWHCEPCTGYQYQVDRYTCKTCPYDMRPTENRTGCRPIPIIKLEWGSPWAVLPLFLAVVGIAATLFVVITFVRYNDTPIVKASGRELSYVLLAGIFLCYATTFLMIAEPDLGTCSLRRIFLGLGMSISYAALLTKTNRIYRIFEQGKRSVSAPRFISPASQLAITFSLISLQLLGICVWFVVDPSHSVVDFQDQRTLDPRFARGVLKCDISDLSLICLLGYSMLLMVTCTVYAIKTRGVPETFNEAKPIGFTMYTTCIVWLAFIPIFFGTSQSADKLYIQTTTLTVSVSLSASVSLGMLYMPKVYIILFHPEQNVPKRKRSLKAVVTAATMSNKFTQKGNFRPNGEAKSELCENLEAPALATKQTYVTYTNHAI", "assay": "human mGluR4/Gqi5/CHO calcium mobilization assay", "type": "cell-based", "conditions": "for Fold shift hmGluR4/Gqi5: leftward shift of glutamate concentration-response curve at 30 μM PAM"}, "rat mGluR4": {"target": "rat mGluR4 (Rattus norvegicus, UniProt P31423)", "sequence (P31423 33-912)": "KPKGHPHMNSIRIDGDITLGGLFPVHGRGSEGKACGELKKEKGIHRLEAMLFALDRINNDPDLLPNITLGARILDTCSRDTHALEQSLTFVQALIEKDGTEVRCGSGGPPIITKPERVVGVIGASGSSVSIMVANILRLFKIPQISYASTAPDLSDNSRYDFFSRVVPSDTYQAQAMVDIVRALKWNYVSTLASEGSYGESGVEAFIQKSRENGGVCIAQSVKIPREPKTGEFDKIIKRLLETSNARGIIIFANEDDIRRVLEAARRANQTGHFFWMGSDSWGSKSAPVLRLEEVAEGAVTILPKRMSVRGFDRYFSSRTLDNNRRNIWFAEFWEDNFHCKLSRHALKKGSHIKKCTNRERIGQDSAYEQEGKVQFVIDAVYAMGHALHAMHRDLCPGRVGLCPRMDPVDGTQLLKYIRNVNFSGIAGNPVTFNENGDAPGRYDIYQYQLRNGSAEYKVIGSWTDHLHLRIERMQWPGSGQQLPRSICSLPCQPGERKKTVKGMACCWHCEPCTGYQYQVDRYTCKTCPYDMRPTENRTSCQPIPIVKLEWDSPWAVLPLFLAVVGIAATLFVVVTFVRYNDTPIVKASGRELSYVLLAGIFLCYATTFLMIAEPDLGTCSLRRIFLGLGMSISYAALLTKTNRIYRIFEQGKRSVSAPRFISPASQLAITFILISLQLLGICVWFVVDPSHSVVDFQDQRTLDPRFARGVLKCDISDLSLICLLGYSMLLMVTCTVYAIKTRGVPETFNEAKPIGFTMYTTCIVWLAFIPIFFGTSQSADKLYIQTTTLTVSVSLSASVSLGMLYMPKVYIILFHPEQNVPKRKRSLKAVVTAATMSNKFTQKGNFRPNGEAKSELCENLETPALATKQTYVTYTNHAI", "assay": "rat mGluR4/GIRK thallium flux assay", "type": "cell-based", "conditions": "for Fold shift rmGluR4/GIRK: leftward shift of glutamate concentration-response curve at 30 μM PAM; for % Max rmGluR4/GIRK: maximal potentiated EC20 response vs response to maximal glutamate alone"}, "[1]": {"system": "haloperidol-induced catalepsy", "assay": "reversal of haloperidol-induced catalepsy", "type": "in vivo", "conditions": "rat, icv", "summary_of_the_method": "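Male Sprague-Dawley rats (225−255 g) carried third-ventricle cannulae. They received haloperidol 1.5 mg/kg i.p. in 0.2% lactic acid. At 2 h, cataleptic rats (staying on the bar 45−60 s; forepaw-removal latency timed) got icv either L-AP4 (100−1000 nmol/10 μl, artificial CSF), test compound (31 or 93 nmol/10 μl, aqueous vehicle pH 7.4) or vehicle. Rats were retested at 15, 30 and 60 min; 6 rats/group; Dunnett's test versus vehicle.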"}, "[2]": {"system": "reserpine-induced akinesia", "assay": "reversal of reserpine-induced akinesia", "type": "in vivo", "conditions": "rat, icv, reserpine 5 mg/kg s.c., 2 h pretreatment"}, "mGluR4": {"system": "mGluR4", "conditions": "read-out: potency at mGluR4 in vitro; ref Marino et al., 2003; cited from earlier work"}, "[3]": {"assay": "solubility in dosing vehicle", "type": "physicochemical"}, "human mGluR2": {"target": "human mGluR2 (Homo sapiens, UniProt Q14416)", "sequence (Q14416 19-872)": "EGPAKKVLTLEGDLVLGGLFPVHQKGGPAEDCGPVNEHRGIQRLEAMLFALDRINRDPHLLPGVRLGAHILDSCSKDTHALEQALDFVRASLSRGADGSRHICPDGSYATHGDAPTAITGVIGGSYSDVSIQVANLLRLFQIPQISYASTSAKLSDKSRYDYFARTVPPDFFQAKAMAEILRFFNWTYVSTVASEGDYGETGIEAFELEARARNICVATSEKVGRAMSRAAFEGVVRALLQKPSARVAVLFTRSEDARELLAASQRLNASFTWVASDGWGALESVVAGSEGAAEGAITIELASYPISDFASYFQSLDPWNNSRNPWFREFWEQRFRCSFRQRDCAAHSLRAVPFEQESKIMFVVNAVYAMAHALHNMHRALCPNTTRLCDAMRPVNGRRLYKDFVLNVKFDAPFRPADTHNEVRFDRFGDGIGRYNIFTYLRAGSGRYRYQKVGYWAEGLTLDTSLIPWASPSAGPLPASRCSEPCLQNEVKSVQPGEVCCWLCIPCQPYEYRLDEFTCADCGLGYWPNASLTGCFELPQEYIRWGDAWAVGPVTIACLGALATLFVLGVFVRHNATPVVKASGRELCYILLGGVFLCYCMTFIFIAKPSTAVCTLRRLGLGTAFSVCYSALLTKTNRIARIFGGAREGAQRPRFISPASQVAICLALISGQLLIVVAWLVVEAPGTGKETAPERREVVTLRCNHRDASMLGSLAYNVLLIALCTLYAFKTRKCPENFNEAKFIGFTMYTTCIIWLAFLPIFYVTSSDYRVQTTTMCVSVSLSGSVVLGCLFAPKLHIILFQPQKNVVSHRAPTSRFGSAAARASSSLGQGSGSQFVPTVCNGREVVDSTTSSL", "assay": "human mGluR2 GTPγS binding assay", "type": "biochemical", "conditions": "30 μM; glutamate EC20", "summary_of_the_method": "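Nonspecific binding: 10 μM unlabelled GTPγS. Mixes shaken 60 min at room temperature, filtered, washed three times and counted by scintillation. Normalised to no-compound response; mean ± S.E.M.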"}, "rat mGluR5": {"target": "rat mGluR5 (Rattus norvegicus, UniProt P31424)", "sequence (P31424 21-1203)": "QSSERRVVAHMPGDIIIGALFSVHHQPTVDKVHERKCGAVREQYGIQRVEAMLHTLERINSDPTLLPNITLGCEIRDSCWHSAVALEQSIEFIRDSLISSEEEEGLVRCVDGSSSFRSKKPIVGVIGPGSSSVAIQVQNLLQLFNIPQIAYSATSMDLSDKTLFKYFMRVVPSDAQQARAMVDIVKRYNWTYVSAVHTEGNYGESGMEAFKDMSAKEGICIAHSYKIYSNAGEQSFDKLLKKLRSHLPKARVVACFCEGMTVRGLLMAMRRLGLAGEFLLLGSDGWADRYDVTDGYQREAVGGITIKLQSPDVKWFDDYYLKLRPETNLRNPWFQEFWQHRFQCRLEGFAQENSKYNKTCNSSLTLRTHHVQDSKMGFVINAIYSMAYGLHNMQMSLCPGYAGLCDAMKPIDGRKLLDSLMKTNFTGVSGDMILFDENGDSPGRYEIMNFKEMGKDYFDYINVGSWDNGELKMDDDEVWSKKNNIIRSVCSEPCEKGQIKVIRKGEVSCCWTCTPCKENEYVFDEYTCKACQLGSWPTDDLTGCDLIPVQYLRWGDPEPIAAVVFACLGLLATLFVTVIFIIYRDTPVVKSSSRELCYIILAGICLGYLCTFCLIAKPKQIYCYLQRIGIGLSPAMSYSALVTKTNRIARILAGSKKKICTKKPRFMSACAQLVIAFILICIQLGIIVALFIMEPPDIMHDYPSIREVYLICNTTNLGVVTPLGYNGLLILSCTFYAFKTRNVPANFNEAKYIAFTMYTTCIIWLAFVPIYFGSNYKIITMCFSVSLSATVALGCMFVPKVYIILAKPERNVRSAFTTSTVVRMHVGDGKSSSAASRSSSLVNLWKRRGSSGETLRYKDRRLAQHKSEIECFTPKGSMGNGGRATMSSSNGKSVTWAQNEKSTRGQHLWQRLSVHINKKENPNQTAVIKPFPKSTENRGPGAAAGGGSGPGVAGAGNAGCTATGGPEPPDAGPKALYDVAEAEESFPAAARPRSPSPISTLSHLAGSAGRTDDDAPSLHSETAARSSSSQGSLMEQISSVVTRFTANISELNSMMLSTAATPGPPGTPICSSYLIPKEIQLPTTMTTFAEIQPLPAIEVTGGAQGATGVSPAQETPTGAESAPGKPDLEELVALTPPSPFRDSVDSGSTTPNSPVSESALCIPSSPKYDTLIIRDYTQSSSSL", "assay": "rat mGluR5/HEK calcium fluorescence counterscreen", "type": "cell-based", "conditions": "30 μM; glutamate EC20", "summary_of_the_method": "(§1)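 Cells were plated on poly-D-lysine plates in DMEM with 10% dialysed FBS, 20 mM HEPES and 1 mM pyruvate: mGluR1/BHK at 15,000 cells/well, mGluR5/HEK at 20,000 cells/well. They were loaded with 1 μM Fluo-4 AM for 45 min at 37°C in HBSS with 20 mM HEPES and 2.5 mM probenecid. […] Peak fluorescence was taken against control and normalised to no-compound response.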"}, "rat mGluR7": {"target": "rat mGluR7 (Rattus norvegicus, UniProt P35400)", "sequence (P35400 35-915)": "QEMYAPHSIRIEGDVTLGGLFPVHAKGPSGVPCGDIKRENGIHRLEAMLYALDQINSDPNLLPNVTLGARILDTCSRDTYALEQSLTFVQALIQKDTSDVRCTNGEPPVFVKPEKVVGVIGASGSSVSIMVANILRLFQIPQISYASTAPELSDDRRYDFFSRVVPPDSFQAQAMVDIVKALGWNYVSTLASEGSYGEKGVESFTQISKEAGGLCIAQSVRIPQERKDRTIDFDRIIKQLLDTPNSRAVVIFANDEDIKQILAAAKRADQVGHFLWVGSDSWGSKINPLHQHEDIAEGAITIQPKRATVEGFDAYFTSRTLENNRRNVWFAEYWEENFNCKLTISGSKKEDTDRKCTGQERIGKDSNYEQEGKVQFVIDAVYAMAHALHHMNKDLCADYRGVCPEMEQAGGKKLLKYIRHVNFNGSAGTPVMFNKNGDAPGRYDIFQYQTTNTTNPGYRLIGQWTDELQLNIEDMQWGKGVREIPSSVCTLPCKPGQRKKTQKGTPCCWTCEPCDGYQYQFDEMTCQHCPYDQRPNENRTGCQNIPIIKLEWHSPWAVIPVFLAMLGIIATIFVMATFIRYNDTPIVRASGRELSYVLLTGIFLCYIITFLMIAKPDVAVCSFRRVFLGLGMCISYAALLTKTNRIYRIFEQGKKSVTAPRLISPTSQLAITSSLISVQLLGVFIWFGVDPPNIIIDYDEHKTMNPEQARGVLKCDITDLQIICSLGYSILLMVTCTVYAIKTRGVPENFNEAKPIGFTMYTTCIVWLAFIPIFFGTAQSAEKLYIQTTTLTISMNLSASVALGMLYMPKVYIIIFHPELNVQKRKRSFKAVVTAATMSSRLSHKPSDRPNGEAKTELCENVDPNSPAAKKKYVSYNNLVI", "assay": "rat mGluR7/GIRK thallium flux assay", "type": "cell-based", "conditions": "30 μM; L-AP4 EC20", "summary_of_the_method": "(§2)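 GIRK-coexpressing cells were plated at 15,000/well on poly-D-lysine and grown overnight at 37°C, 5% CO2. They were loaded with 1.7 μM BTC-AM for 1 h at room temperature, then buffer was exchanged. […] Fluorescence was read at 470/540 nm, at 1 Hz for 2 min after agonist. Normalised to no-compound response; mean ± S.E.M.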"}, "rat mGluR8": {"target": "rat mGluR8 (Rattus norvegicus, UniProt P70579)", "assay": "rat mGluR8/GIRK thallium flux assay", "type": "cell-based", "conditions": "30 μM; glutamate EC20", "summary_of_the_method": "as §2"}, "rat mGluR1": {"target": "rat mGluR1 (Rattus norvegicus, UniProt P23385)", "assay": "rat mGluR1/BHK calcium fluorescence counterscreen", "type": "cell-based", "conditions": "30 μM; glutamate EC20", "summary_of_the_method": "as §1"}, "NMDA receptor": {"system": "NMDA receptor", "type": "cell-based, rat", "conditions": "n = 5"}, "[4]": {"system": "67 different targets including GPCRs, ion channels, and transporters", "assay": "MDS-Pharma radioligand binding panel", "conditions": "MDS-Pharma Services; Supplemental Table 2"}}, "note": "Where two headings read alike, the source gives them in different places.", "data": [{"compound": "O=C(O)C1CCCCC1C(=O)Nc1cc(Cl)cc(Cl)c1", "note": "[(1R, 2S)]", "values": [{"measurement": "potency and efficacy of single cis-enantiomers", "setting": "human mGluR4; mGluR4, assay not specified, data not shown", "value": "equal potency and efficacy"}]}, {"compound": "N[C@@H](CCC(=O)O)C(=O)O", "note": "[glutamate, L-glutamate, reference compound]", "values": [{"measurement": "EC50", "setting": "rat mGluR4", "value": "9.2 ± 1.2", "unit": "µM"}]}, {"compound": "O=C(O)[C@@H]1CCCC[C@H]1C(=O)Nc1cc(Cl)cc(Cl)c1", "note": "(racemic) [VU0155040, (±)-trans-2-(3,5-Dichlorophenylcarbamoyl)cyclohexanecarboxylic acid]", "values": [{"measurement": "Fold shift hmGluR4/Gqi5", "setting": "human mGluR4", "value": "3.0±0.3", "unit": "fold"}, {"measurement": "Fold shift rmGluR4/GIRK", "setting": "rat mGluR4", "value": "2.5±0.5", "unit": "fold"}]}, {"compound": "N[C@@H](CCP(=O)(O)O)C(=O)O", "note": "[L-AP4, L-(+)-2-amino-4-phosphonobutryic acid, reference compound]", "values": [{"measurement": "haloperidol-induced catalepsy", "setting": "[1]; 100−1000 nmol, dose-dependent, haloperidol 1.5 mg/kg i.p.", "value": "significantly decreased"}, {"measurement": "reversal of reserpine-induced akinesia", "setting": "[2]; 300 and 1000 nmol", "value": "significant reversals of akinesia"}]}, {"compound": "N-Phenyl-7-(hydroxyimino)cyclopropa[b]chromen-1a-carboxamide [PHCCC, reference compound]", "values": [{"measurement": "EC50", "setting": "mGluR4", "value": "~4", "unit": "µM"}, {"measurement": "maximal agonist response, percent of the maximal glutamate response", "setting": "rat mGluR4; compound alone, no glutamate, observed at 30 μM", "value": "−2.3±2.0", "unit": "%"}, {"measurement": "% Max rmGluR4/GIRK", "setting": "rat mGluR4", "value": "120.3±4.4", "unit": "%"}, {"measurement": "solubility in vehicle", "setting": "[3]; vehicle for icv administration", "value": "only soluble in vehicles containing high concentrations of DMSO or other relatively toxic vehicles"}]}, {"compound": "O=C(O)C1CCCCC1C(=O)Nc1cc(Cl)cc(Cl)c1", "note": "(centres unmarked) [Compound 2h, 2-(3,5-Dichlorophenylcarbamoyl)cyclohexanecarboxylic acid]", "values": [{"measurement": "EC50", "setting": "human mGluR4", "value": "0.75 ± 0.2", "unit": "µM"}, {"measurement": "response to compound alone in calcium assay", "setting": "human mGluR4; 10 μM, absence of glutamate, trace from original HTS", "value": "small calcium response"}, {"measurement": "Fold shift hmGluR4/Gqi5", "setting": "human mGluR4", "value": "6.5±1.0", "unit": "fold"}, {"measurement": "improved potency compared to PHCCC", "setting": "human mGluR4; mGluR4 PAM potency relative to PHCCC", "value": "approximately 8 fold"}, {"measurement": "% Max hmGluR4/Gqi5", "setting": "human mGluR4; maximal potentiated EC20 response vs response to maximal glutamate alone", "value": "120.0±6.7", "unit": "%"}, {"measurement": "EC50", "setting": "rat mGluR4", "value": "0.56 ± 0.1", "unit": "µM"}, {"measurement": "Fold shift rmGluR4/GIRK", "setting": "rat mGluR4", "value": "7.7±0.6", "unit": "fold"}, {"measurement": "% Max rmGluR4/GIRK", "setting": "rat mGluR4", "value": "107.6±6.3", "unit": "%"}, {"measurement": "potentiation of EC20 agonist response, mGluR2", "setting": "human mGluR2", "value": "did not potentiate"}, {"measurement": "potentiation of EC20 agonist response, mGluR5", "setting": "rat mGluR5", "value": "did not potentiate"}, {"measurement": "potentiation of EC20 agonist response, mGluR7", "setting": "rat mGluR7", "value": "did not potentiate"}, {"measurement": "potentiation of EC20 agonist response, mGluR8", "setting": "rat mGluR8", "value": "did not potentiate"}, {"measurement": "potentiation of EC20 agonist response, mGluR1", "setting": "rat mGluR1", "value": "did not potentiate"}]}, {"compound": "C[C@@H](CN1CCC(Cc2ccccc2)CC1)[C@@H](O)c1ccc(O)cc1", "note": "[Ro25−6981, (αR,βS)-α-(4-hydroxyphenyl)-β-methyl-4-(phenylmethyl)-1-piperidinepropanol, reference compound]", "values": [{"measurement": "peak amplitude of NMDAR currents", "setting": "NMDA receptor; 1 μM, p < 0.003", "value": "53.1 ± 8.5 % of control"}]}, {"compound": "O=C(Nc1cc(Cl)cc(Cl)c1)[C@H]1CCCC[C@H]1C(=O)O", "note": "(racemic) [VU0155041, (±)-cis-2-(3,5-Dicholorphenylcarbamoyl)cyclohexanecarboxylic acid]", "values": [{"measurement": "Fold shift hmGluR4/Gqi5", "setting": "human mGluR4", "value": "6.4±0.7", "unit": "fold"}, {"measurement": "effect on radioligand binding at 67 targets", "setting": "[4]", "value": "no effect on binding at any target examined"}, {"measurement": "haloperidol-induced catalepsy", "setting": "[1]; doses of 31 and 92 nmol, effects still present 30 min after infusion", "value": "significantly decrease"}, {"measurement": "Fold shift rmGluR4/GIRK", "setting": "rat mGluR4", "value": "4.7±0.4", "unit": "fold"}, {"measurement": "EC50", "setting": "rat mGluR4; read-out: potency at rat mGluR4 (GIRK assay), potentiation of EC20 glutamate", "value": "0.693 ± 0.14", "unit": "µM"}, {"measurement": "amplitude of NMDA receptor currents", "setting": "NMDA receptor; 10 μM, p > 0.3", "value": "106.3 ± 5.8 % of control"}, {"measurement": "solubility in vehicle", "setting": "[3]", "value": "soluble in an aqueous vehicle"}, {"measurement": "reversal of reserpine-induced akinesia", "setting": "[2]; 316 nmol", "value": "significant reversal of akinesia"}]}]}
